Data set [1] has as its target T1, Plasma kallikrein (Homo sapiens, UniProt P03952). The experiment in a line: Inhibition of human plasma kallikrein using H-D-Pro-Phe-Arg-AFC as flurogenic substrate at 1000 nM preincubated for 5 mins followed by substrate addition by fluorometer analysis relative to control. It counts as cell-free. The procedure, abridged: (§1)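 Crude library compounds (unpurified, dissolved in DMSO) were screened twice, once at each of the single concentrations. Human plasma kallikrein was preincubated with compound for 5 min, then H-D-Pro-Phe-Arg-AFC was added. Activity was followed as the kinetic rate of fluorogenic substrate cleavage, and percent inhibition was calculated relative to control.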

Data set [2] has as its target T1, Plasma kallikrein. Kind of data set: Inhibition of human plasma kallikrein using H-D-Pro-Phe-Arg-AFC as flurogenic substrate preincubated for 5 mins followed by substrate addition by fluorometer analysis. It counts as cell-free.
The target in data set [3] is T1, Plasma kallikrein. Kind of data set: Inhibition of human plasma kallikrein using H-D-Pro-Phe-Arg-AFC as flurogenic substrate at 100 nM preincubated for 5 mins followed by substrate addition by fluorometer analysis relative to control. It counts as cell-free. The procedure, abridged:
as §1

Data set [4] is described as follows: Metabolic stability in human liver microsomes assessed as intrinsic clearance per mg of protein measured upto 60 mins in presence of NADPH regenerating system by LC-MS/MS analysis. Format: ADME, Microsome. Conditions: for microsomal intrinsic clearance: microsomes, 1 h.
Data set [5] can be described thus: Kinetic solubility of the compound in aqueous assay buffer at pH 7.7.
A short description of data set [6]: Kinetic solubility of the compound in 0.1N HCl.
The nature of data set [7]: Apparent permeability of the compound across apical side to basolateral side in human Caco-2 cells incubated for 1 hr by LC-MS/MS analysis. The settings on record: for Papp: caco-2, 1 h.
Data set [8] can be described thus: Thermodynamic solubility of the compound in FaSSGF at 1 mg/ml at pH 1.6 measured after 4 hrs. It counts as physicochemical. Conditions: FaSSGF, pH 1.6, read-out: Therm_solubility. In short, it runs like this:
(§2)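 Compound (nominal 1 or 100 mg/mL as free base) added to biorelevant medium preheated to 37 °C: FaSSGF at pH 1.6 or FaSSIF at pH 6.5. Vortexed, then shaken 4 h at 37 °C (~500 rpm). Centrifuged at 15000g for 10 min at 37 °C. Supernatant diluted and quantified against calibration standards. Crystalline material used where stated.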

Data set [9] is described as follows: Clearance in Sprague-Dawley rat blood at 1 mg/kg, iv measured upto 24 hrs by LC-MS analysis. It counts as ADME, organism-based. The settings on record: whole blood. The procedure, abridged: (§3)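 Male Sprague-Dawley rats, two per route, single dose. IV: 1 mg/kg given as 1 mL/kg of a nominal 1 mg/mL formulation in vehicle. PO: 10 mg/kg given as 5 mL/kg of a 2 mg/mL formulation. PK parameters from noncompartmental analysis. Clearance expressed relative to rat liver blood flow of 80 mL/min/kg.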

The nature of data set [10]: Clearance in Sprague-Dawley rat assessed as liver blood flow at 1 mg/kg, iv measured upto 24 hrs by LC-MS analysis. Format: ADME, organism-based. Conditions: in vivo. In short, it runs like this: as §3
The nature of data set [11]: Half life in Sprague-Dawley rat at 10 mg/kg, po and 1 mg/kg, iv measured upto 24 hrs by LC-MS analysis. Format: ADME, organism-based. The settings on record: in vivo. The procedure, abridged:
as §3

The nature of data set [12]: Oral bioavailability in Sprague-Dawley rat at 10 mg/kg measured upto 24 hrs by LC-MS analysis. It counts as ADME, organism-based. Conditions: in vivo. In short, it runs like this:
as §3

Data set [13] is described as follows: Thermodynamic solubility of the compound in FaSSIF at 1 mg/ml at pH 6.5 measured after 4 hrs. It counts as physicochemical. In short, it runs like this:
as §2

Usually inhibition stands for the change of the read-out against control, counted positive when it falls. A high value points to a strong effect. One may read the IC50 as the midpoint of a concentration-inhibition curve. As a reminder, the solubility (kinetic) is the concentration staying in solution when a stock, usually in DMSO, is diluted into the medium. The clearance is a measure of how efficiently the substance is removed, as volume per time. A low value points to a low capacity for elimination. By Papp A→B is commonly meant the apparent permeability from the apical to the basolateral side of a cell layer.

Each structure is given as a SMILES string. ≈ marks a conversion by molar mass, not a printed value.

T1 sequence (P03952 20-390 limits assumed): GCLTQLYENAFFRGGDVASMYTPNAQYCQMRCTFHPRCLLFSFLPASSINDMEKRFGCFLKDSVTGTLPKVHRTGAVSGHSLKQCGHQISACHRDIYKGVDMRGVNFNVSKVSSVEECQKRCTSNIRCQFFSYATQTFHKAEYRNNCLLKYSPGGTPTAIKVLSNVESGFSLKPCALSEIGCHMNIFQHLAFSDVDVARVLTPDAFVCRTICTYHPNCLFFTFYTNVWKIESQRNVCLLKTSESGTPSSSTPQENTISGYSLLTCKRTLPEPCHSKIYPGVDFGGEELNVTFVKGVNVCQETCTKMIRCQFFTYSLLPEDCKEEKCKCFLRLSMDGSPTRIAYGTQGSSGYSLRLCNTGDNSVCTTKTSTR
T1 sequence (P03952 391-638 limits assumed): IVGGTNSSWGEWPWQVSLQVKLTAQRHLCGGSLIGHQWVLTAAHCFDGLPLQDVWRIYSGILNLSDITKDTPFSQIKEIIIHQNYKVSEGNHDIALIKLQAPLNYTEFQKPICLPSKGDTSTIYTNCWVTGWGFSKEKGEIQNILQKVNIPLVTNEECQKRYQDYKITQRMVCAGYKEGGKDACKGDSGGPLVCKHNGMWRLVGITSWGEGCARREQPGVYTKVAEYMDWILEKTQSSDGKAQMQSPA

As to `O=C(NCc1c(F)cccc1F)c1cnn(Cc2ccc(Cn3ccccc3=O)cc2)c1`, the inhibition in data set [1] is 88%; in [3] it was 47%. In [2], this compound registered an IC50 of 62 nM.

Regarding `O=C(NCc1ccccc1Cl)c1cnn(Cc2ccc(Cn3ccccc3=O)cc2)c1`, the inhibition in [1] was found to be 67%; in data set [3], 12%.

As to `Cc1cccc(CNC(=O)c2cnn(Cc3ccc(Cn4ccccc4=O)cc3)c2)c1`, the figures for the inhibition in data set [1] and in data set [3] were 57% and 11%, respectively.

On to `O=C(NCc1ccccc1)c1cnn(Cc2ccc(Cn3ccccc3=O)cc2)c1`, for which the figures for the inhibition in [1] and in [3] were 29% and 0%, respectively.

Consider `O=C(NCc1c(F)cccc1C(F)(F)F)c1cnn(Cc2ccc(Cn3ccccc3=O)cc2)c1`, for which the values for the inhibition in data set [1] and in data set [3] were 97% and 83%, respectively. The IC50 in data set [2] was found to be 7.8 nM.

Turning to `COCc1nn(Cc2ccc(Cn3ccccc3=O)cc2)cc1C(=O)NCc1c(Cl)ccc(OC)c1F`, the microsomal intrinsic clearance in data set [4] was 120 µL/min. The kinetic solubility in data set [5] and in data set [6] was more than 120 µg/mL in each case.

In the case of `COc1ccccc1CNC(=O)c1cnn(Cc2ccc(Cn3ccccc3=O)cc2)c1`, the inhibition is 63% in data set [1] and 11% in [3].

Regarding `O=C(NCc1ccccc1F)c1cnn(Cc2ccc(Cn3ccccc3=O)cc2)c1`, the inhibition in data set [1] is 59%; in data set [3] it was 13%.

Take `COc1ccc(F)c(CNC(=O)c2cnn(Cc3ccc(Cn4ccccc4=O)cc3)c2)c1F`: the IC50 in data set [2] was determined as 3 nM. In addition, the microsomal intrinsic clearance in [4] is 36 µL/min.

For the compound `O=C(NCc1ccc(Cl)cc1)c1cnn(Cc2ccc(Cn3ccccc3=O)cc2)c1`, the inhibition came to 60% in [1] and 13% in data set [3].

Compound `COc1ccc(F)c(CNC(=O)c2cn(Cc3ccc(Cn4ccccc4=O)cc3)nc2CN(C)C)c1F` returned an IC50 in data set [2] of 6.3 nM. Also, the Papp in [7] was 14 10^-6 cm/s. In data set [4], the microsomal intrinsic clearance worked out at 280 µL/min.

Take `COc1ccc(CNC(=O)c2cnn(Cc3ccc(Cn4ccccc4=O)cc3)c2)cc1`: the results for the inhibition in data set [1] and in data set [3] were 72% and 17%, respectively.

`COCc1nn(Cc2ccc(Cn3ccccc3=O)cc2)cc1C(=O)NCc1nccc(OC)c1C` came in with an IC50 in [2] of 4.1 nM. Besides, the solubility thermodynamic at 4 h in data set [8] was found to be 970 µg/mL (≈ 1990 µM). This compound returned a clearance in [9] of 35 mL/min/kg. Besides, in data set [10], the LBF was 44%. This compound came in with a t1/2 in data set [11] of 1 h. Besides, the F in data set [12] came to 31%. For the same compound, the Therm_solubility in data set [13] (simulated gi fluid, pH 6.5, 4 h) was 110 µg/mL.

`O=C(NCc1cccc(Cl)c1)c1cnn(Cc2ccc(Cn3ccccc3=O)cc2)c1`: the results for the inhibition in data set [1] and in [3] were 74% and 20%, respectively.

For `COc1cccc(CNC(=O)c2cn(Cc3ccc(Cn4ccccc4=O)cc3)nc2N(C)C)c1F`, the kinetic solubility in [5] and in data set [6] was more than 120 µg/mL throughout.

In data set [2], `COCc1nn(Cc2ccc(Cn3ccccc3=O)cc2)cc1C(=O)NCc1cccc(OC)c1F` came in with an IC50 of 17 nM. Besides, the Papp in data set [7] is on record as 25 10^-6 cm/s. The microsomal intrinsic clearance in data set [4] stood at 45 µL/min. The kinetic solubility in [5] and in data set [6] was more than 120 µg/mL each time.

`CCOc1ccnc(CNC(=O)c2cn(Cc3ccc(Cn4ccccc4=O)cc3)nc2COC)c1F` had an IC50 in data set [2] of 7.9 nM. The microsomal intrinsic clearance in data set [4] is 69 µL/min.

In the case of `COCc1nn(Cc2ccc(Cn3ccccc3=O)cc2)cc1C(=O)NCc1cccc(O)c1F`, the kinetic solubility in data set [5] and in data set [6] was more than 120 µg/mL throughout.

Consider `COc1cccc(CNC(=O)c2cn(Cc3ccc(Cn4ccccc4=O)cc3)nc2C2CC2)c1F`, for which, in data set [4], the microsomal intrinsic clearance stood at 170 µL/min. The solubility (kinetic) was 58 µg/mL (≈ 119 µM) in [5] and more than 110 µg/mL in data set [6].

`COCc1nn(Cc2ccc(Cn3ccccc3=O)cc2)cc1C(=O)NCc1c(C#N)ccc(OC)c1F` gave an IC50 in data set [2] of 1 nM. Further, the Papp in data set [7] was 14 10^-6 cm/s. For the same compound, in data set [4], the microsomal intrinsic clearance was 58 µL/min. Also, the solubility thermodynamic at 4 h came to 21 µg/mL (≈ 40.7 µM) in data set [8] and 31 µg/mL (≈ 60.1 µM) in data set [13] (FaSSIF, pH 6.5, read-out: Therm_solubility). Moreover, the solubility (kinetic) in [5] and in [6] was more than 120 µg/mL each time. The same compound had a clearance in [9] of 27.6 mL/min/kg. In data set [10], the LBF amounted to 35%. In data set [11], this compound gave a t1/2 of 1.1 h. For the same compound, the F in [12] is reported as 20%.

`Nc1cccc2cc(CNC(=O)c3cnn(Cc4ccc(Cn5ccccc5=O)cc4)c3)ccc12`: the Papp A→B at 1 h in data set [7] (Caco-2) stood at 2 ×10⁻⁶ cm/s. The microsomal CLint in data set [4] (liver microsomes, read-out: CLH) was 37 µL/min/mg.

In the case of `COc1cccc(CNC(=O)c2cnn(Cc3ccc(Cn4ccccc4=O)cc3)c2)c1`, the inhibition turned out to be 83% in [1] and 35% in data set [3]. Also, the IC50 in data set [2] came out at 90 nM.

Turning to `O=C(NCc1c(Cl)cccc1Cl)c1cnn(Cc2ccc(Cn3ccccc3=O)cc2)c1`, the inhibition in data set [1] came out at 94%; in data set [3], 56%. Besides, in data set [2], half-maximal inhibition (IC50) was put at 40 nM.

Take `Cc1cnn(Cc2ccc(Cn3cc(C(=O)NCc4ccc5c(N)nccc5c4)cn3)cc2)c1`: in data set [4], the microsomal intrinsic clearance was found to be 181 µL/min.

In the case of `Cc1ccccc1CNC(=O)c1cnn(Cc2ccc(Cn3ccccc3=O)cc2)c1`, the inhibition in data set [1] turned out to be 62%; in [3], 12%.

As for `O=C(NCc1c(F)cccc1Cl)c1cnn(Cc2ccc(Cn3ccccc3=O)cc2)c1`, the inhibition turned out to be 92% in [1] and 61% in data set [3]. The midpoint of inhibition in data set [2], the IC50, lay at 31 nM.

In data set [2], `COc1ccnc(CNC(=O)c2cn(Cc3ccc(Cn4ccccc4=O)cc3)nc2C2CC2)c1F` yielded an IC50 of 4.4 nM. Moreover, in data set [4], the microsomal intrinsic clearance was determined as 49 µL/min.

`COCc1nn(Cc2ccc(Cn3ccccc3=O)cc2)cc1C(=O)NCc1cc(OC)ccc1F`: the kinetic solubility in [5] and in data set [6] was more than 120 µg/mL in each case.

In data set [2], `COc1ccnc(CNC(=O)c2cnn(Cc3ccc(Cn4ccccc4=O)cc3)c2)c1F` showed an IC50 of 5.1 nM. Moreover, the microsomal intrinsic clearance in data set [4] worked out at 2 µL/min.

As for `Cc1cccc(C)c1CNC(=O)c1cnn(Cc2ccc(Cn3ccccc3=O)cc2)c1`, the results for the inhibition in data set [1] and in data set [3] were 89% and 53%, respectively. Further, in data set [2], the IC50 is 68 nM.

As to `CCc1cccc(CNC(=O)c2cn(Cc3ccc(Cn4ccccc4=O)cc3)nc2COC)c1F`, the solubility (kinetic) was more than 120 µg/mL in data set [5] and 29 µg/mL (≈ 59.4 µM) in data set [6].

For `Cc1ccc(CNC(=O)c2cnn(Cc3ccc(Cn4ccccc4=O)cc3)c2)cc1`, the inhibition in data set [1] is 84%; in data set [3], 36%. In [2], this compound yielded an IC50 of 88 nM.

Source of the values: ChEMBL document CHEMBL5108074 (J Med Chem, 2022).
